Assay results pooled from the literature.
Each line is one published result; the experiments were not run side by side.
Target: Serine/threonine-protein kinase STK11 (STK11, Homo sapiens, UniProt Q15831)
One construct used (Q15831 1-433): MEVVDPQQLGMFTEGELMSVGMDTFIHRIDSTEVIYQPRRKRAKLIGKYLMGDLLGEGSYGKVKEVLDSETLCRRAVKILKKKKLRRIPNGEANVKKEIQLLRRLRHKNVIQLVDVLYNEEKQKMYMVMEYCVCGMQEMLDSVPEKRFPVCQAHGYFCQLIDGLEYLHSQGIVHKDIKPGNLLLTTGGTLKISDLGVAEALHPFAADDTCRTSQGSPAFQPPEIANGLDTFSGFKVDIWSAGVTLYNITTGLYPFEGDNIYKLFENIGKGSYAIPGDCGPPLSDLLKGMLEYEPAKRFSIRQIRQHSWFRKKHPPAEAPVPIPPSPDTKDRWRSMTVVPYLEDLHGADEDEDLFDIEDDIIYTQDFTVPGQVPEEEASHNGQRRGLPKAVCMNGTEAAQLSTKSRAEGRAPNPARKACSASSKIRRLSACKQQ

N#Cc1ccc(NC(=O)Nc2ccccc2)cc1
remaining binding (cell-free assay; competition with immobilised ligand; 25 µM): 85%

C[C@H]1CC[C@H](n2c3cnccc3c3cnc(Nc4ccc5c(n4)CCN(C(=O)CO)C5)nc32)CC1
remaining binding (binding; competition with immobilised ligand; 1 µM): 71%

CO[C@@H]1[C@H](N(C)C(=O)c2ccccc2)C[C@H]2O[C@]1(C)n1c3ccccc3c3c4c(c5c6ccccc6n2c5c31)C(=O)NC4
inhibition (enzyme activity; inhibitor; 1 µM): 94%

COc1ccc2oc(-c3ccc4nc(N)oc4c3)c/c(=N\c3ccccc3NC(=O)CCN)c2c1
remaining binding (binding; 1 µM): 99%

CC(C)S(=O)(=O)c1ccc2nccc(Nc3ccc4sc(C5CCCC5)nc4c3)c2c1
activity vs control (enzyme activity; inhibitor; 1 µM): 109%

COc1ccc2[nH]c3c4[nH]c5ccc(OC)cc5c4c4c(c3c2c1)C(=O)NC4=O
remaining binding (binding; competition with immobilised ligand; 1 µM): 99%

C#Cc1cnc(Nc2ccnc(CO)c2)nc1Nc1ccccc1S(C)(=O)=NC#N (stereo not drawn)
remaining signal (cell-free assay; 1 µM): 45%

C=CC(=O)N1CCC([C@@H]2CCNc3c(C(N)=O)c(-c4ccc(Oc5ccccc5)cc4)nn32)CC1
inhibition (enzyme activity; inhibitor; 1 µM): 10%

CCCCC(=O)Nc1ccc(-c2ccc3ncn(CCC)c(=O)c3c2)cn1
remaining binding (binding; competition with immobilised ligand; 0.5 µM): 84%
